Here are results for four molecules from ChEMBL document CHEMBL3351723, “New derivatives of lupane triterpenoids disturb breast cancer mitochondria and induce cell death” (Bioorg Med Chem, 2014).

Series [1] deals with Liver microsome. Kind of series: Induction of mitochondrial function disruption in Wistar Han rat liver mitochondria energized with succinate assessed as State-4 level per mg of protein measured at 0.333 ug/mg of protein (reference value: 33.5 +/- 7.5 nmol/mg protein/min). It counts as functional.
Series [2] concerns Liver microsome. The series can be described thus: Reduction in ADP-induced mitochondrial transmembrane electropotential in Wistar Han rat liver mitochondria energized with succinate at >0.7 ug/mg of protein. The series is classed as functional.
Series [3] has as its system Hs-578T. The series can be described thus: Cytotoxicity against human Hs578T cells at 0.125 to 2 ug/ml after 1 to 5 days by sulforhodamine B assay. It counts as functional, cell-based. The gist of the method:
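Sulforhodamine B growth assay in high-glucose DMEM with 10% FBS. Cancer cells seeded at 1×10^4 cells/ml; compound (0.125–2 μg/ml) added 24 h after seeding and left for 1, 3 or 5 days. Cells fixed, total mass stained. Expressed as % of untreated cells at the same time point. Mean ± SEM, five independent experiments.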
On the technique in general: The SRB assay estimates cell density from bound dye.

A further series relates to MCF7. The series can be described thus: Cytotoxicity against human MCF7 cells at 0.125 to 2 ug/ml after 1 to 5 days by sulforhodamine B assay in presence of taxol. The series is classed as functional, cell-based.
Series [4] relates to Hs-578T. Kind of series: Induction of apoptosis in human Hs578T cells assessed as increase in caspase 9 like activity at 1 ug/ml after 24 hrs. The series is classed as functional, cell-based. The gist of the method:
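HS578T cells were treated 24 h at 1 μg/ml. Attached and floating cells were lysed in HEPES pH 7.4/CHAPS/DTT buffer. Extract protein was incubated 2 h at 37°C with […] Ac-DEVD-pNA (caspase-3) or Ac-LEHD-pNA (caspase-9). Released p-nitroanilide was read at endpoint against a pNA calibration. Six experiments, mean ± SEM.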

For the next series, the system named is MDA-MB-231. The series can be described thus: Cytotoxicity against human MDA-MB-231 cells at 0.125 to 2 ug/ml after 1 to 5 days by sulforhodamine B assay in presence of taxol. The series is classed as functional, cell-based.
Series [5] deals with Hs-578T. The series can be described thus: Induction of apoptosis in human Hs578T cells assessed as increase in cyclophilin D protein at 1 ug/ml after 24 hrs by Western blot analysis. The series is classed as functional, cell-based. In short, it runs like this: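 About 1.0×10^6 attached and floating HS578T cells, treated 24 h at 1 μg/ml, were lysed in HEPES/sucrose buffer with DTT, PMSF and protease inhibitors. Extracts were stored at -80°C, then p53 and cyclophilin D were semi-quantified by Western blot. Six experiments, mean ± SEM.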

Series [6] can be described thus: Cytotoxicity against human Hs578T cells assessed as decrease in live cells at 1 ug/ml for 24 to 48 hrs by flow cytometry. The series is classed as functional. The settings on record: Hs-578T. In short, it runs like this:
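Hs578T seeded at 2.5×10^4 cells/ml, exposed to 1 μg/ml or DMSO for 24 and 48 h. Cells trypsinized and resuspended in HEPES-buffered saline with 15 mM glucose. Stained 15 min at 37°C with 1 μM ethidium homodimer and 0.1 μM calcein-AM. Green (calcein) and red (ethidium homodimer) signals read by flow cytometry. Mean ± SEM, 6 experiments.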
(In flow cytometry, cells or beads pass a laser one at a time.)

The subject of series [7] is Liver microsome. The series can be described thus: Induction of mitochondrial function disruption in Wistar Han rat liver mitochondria energized with succinate assessed as adenosine diphosphate/O ratio measured at 0.133 ug/mg of protein (reference value: 2.3 +/- 0.2 no_unit). The series is classed as functional.
Series [8] concerns Liver microsome. The series can be described thus: Induction of mitochondrial function disruption in Wistar Han rat liver mitochondria energized with succinate assessed as respiratory control ratio measured at 0.067 ug/mg of protein (reference value: 4.1 +/- 0.5 no_unit). It counts as functional.
The subject of series [9] is Liver microsome. The series can be described thus: Induction of mitochondrial permeability transition pore in Wistar Han rat liver mitochondria assessed as mitochondrial swelling by spectrophotometry relative to control.
The test system of series [10] is Liver microsome. Kind of series: Induction of mitochondrial function disruption in Wistar Han rat liver mitochondria energized with succinate assessed as State-4 level per mg of protein measured at 0.667 ug/mg of protein (reference value: 33.5 +/- 7.5 nmol/mg protein/min). It counts as functional.
The nature of series [11]: Cell cycle arrest against human Hs578T cells assessed as decrease in cells at S phase at 0.5 ug/ml after 24 to 48 hrs by propidium iodide staining based flow cytometry. It counts as functional. The settings on record: Hs-578T. The gist of the method: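 Log-phase Hs578T cells exposed 24 and 48 h to 0.5 μg/ml. Adherent plus floating cells fixed in cold 70% ethanol, kept overnight at -20°C, washed into PBS-T (132 mM NaCl, 4 mM KCl, 1.2 mM NaH2PO4, 0.1% Tween). Treated with 20 μg/ml RNase for 45 min at 37°C, then propidium iodide for 30 min at 37°C. Phase percentages read by flow cytometry. Mean ± SEM, 5 experiments.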

Series [12] has as its system Hs-578T. The series can be described thus: Cytotoxicity against human Hs578T cells at 0.125 to 2 ug/ml after 1 to 5 days by sulforhodamine B assay in presence of taxol. The series is classed as functional, cell-based.
Series [13] concerns Liver microsome. Kind of series: Induction of mitochondrial function disruption in Wistar Han rat liver mitochondria energized with succinate assessed as adenosine diphosphate/O ratio measured at 1.333 ug/mg of protein (reference value: 2.3 +/- 0.2 no_unit). The series is classed as functional.
Series [14] has as its system Liver microsome. The series can be described thus: Effect on mitochondrial transmembrane potential in Wistar Han rat liver mitochondria energized with succinate assessed as mitochondrial transmembrane electropotential at 0.133 ug/mg of protein (reference value: 220.6 +/- 2.5 mV). It counts as functional.
In series [15] the test system is Liver microsome. Kind of series: Induction of mitochondrial function disruption in Wistar Han rat liver mitochondria energized with succinate assessed as State-3 level per mg of protein measured at 0.133 ug/mg of protein (reference value: 130.8 +/- 24.1 nmol/mg protein/min). The series is classed as functional.
Series [16] deals with Liver microsome. The series can be described thus: Induction of mitochondrial function disruption in Wistar Han rat liver mitochondria energized with succinate assessed as State-4 level per mg of protein measured at 0.067 ug/mg of protein (reference value: 33.5 +/- 7.5 nmol/mg protein/min). It counts as functional.
Series [17] concerns Liver microsome. The series can be described thus: Induction of mitochondrial function disruption in Wistar Han rat liver mitochondria energized with succinate assessed as respiratory control ratio measured at 0.133 ug/mg of protein (reference value: 4.1 +/- 0.5 no_unit). It counts as functional.
The subject of series [18] is Liver mitochondria (Rattus norvegicus). The series can be described thus: Effect on mitochondrial transmembrane potential in Wistar Han rat liver mitochondria energized with succinate assessed as time duration of lag phase at 1.333 ug/mg of protein (reference value: 40.5 +/- 4.5 sec).
Series [19] deals with Liver microsome. Kind of series: Effect on mitochondrial transmembrane potential in Wistar Han rat liver mitochondria energized with succinate assessed as ADP depolarization at 0.133 ug/mg of protein (reference value: 25.3 +/- 2.1 mV). The series is classed as functional.
The test system of the next series is BJ. Kind of series: Cytotoxicity against human BJ cells at 0.125 to 2 ug/ml after 1 to 5 days by sulforhodamine B assay. It counts as cell-based. In short, it runs like this:
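Non-tumor cells seeded at 2×10^4 cells/ml and treated 24 h after seeding, in high-glucose DMEM with pyruvate, 10% FBS and penicillin-streptomycin, 37°C, 5% CO2. Compound exposure 0.125–2 μg/ml for 1, 3 and 5 days, with vehicle controls. Cells fixed and stained with sulforhodamine B for total cell mass. Data given as % of untreated control at each time point; five independent experiments.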

The test system of series [20] is Liver microsome. The series can be described thus: Effect on mitochondrial transmembrane potential in Wistar Han rat liver mitochondria energized with succinate assessed as ADP depolarization at 0.333 ug/mg of protein (reference value: 34.7 +/- 1.4 mV). The series is classed as functional.

By inhibition is commonly meant the change of the read-out against control, counted positive when it falls.

Molecules are shown by their SMILES. Calls of active or inactive are those of the source. The calls are words filed in the database; no cut-off is given here.

As for `C=C(C)[C@@H]1CC[C@]2(COC(=O)C[N+](C)(C)C(C)C)CC[C@]3(C)[C@H](CC[C@@H]4[C@@]5(C)CC[C@H](OC(=O)C[N+](C)(C)C(C)C)C(C)(C)[C@@H]5CC[C@]43C)[C@@H]12.[Cl-].[Cl-]`, the Activity in the series on Liver microsome [1] is 27.2 nmol/min; with Liver microsome [10], 28.8 nmol/min; with Liver microsome [14], 217 mV; in the series on Liver microsome [15], 121 nmol/min; in the series with Liver microsome [16] it was 27.5 nmol/min. The inhibition result (in the series with Liver microsome [2]; with Hs-578T [3]; in the series with MCF7; in the series with MDA-MB-231; in series [11]; with Hs-578T [12]) was “Active” throughout. Further, the outcome in the series with Hs-578T [4] and in the series on Hs-578T [5] was Active. The inhibition at 1 µg/mL in series [6] was 10%. The Ratio in the series on Liver microsome [7] was found to be 3.1; in the series on Liver microsome [8] it was 4; in the series with Liver microsome [13] it was 2.9; in the series on Liver microsome [17] it was 4. The fold change (FC) with Liver microsome [9] was found to be 5.

For `C=C(C)[C@@H]1CC[C@]2(COC(=O)C(CC)[n+]3ccc(N(C)C)cc3)CC[C@]3(C)[C@H](CC[C@@H]4[C@@]5(C)CC[C@H](OC(=O)C(CC)[n+]6ccc(N(C)C)cc6)C(C)(C)[C@@H]5CC[C@]43C)[C@@H]12` (stereo not given in full), the Activity in the series on Liver microsome [1] amounted to 23.2 nmol/min; in the series with Liver microsome [10], 23.2 nmol/min; in the series with Liver microsome [15], 131 nmol/min; with Liver microsome [16], 24.1 nmol/min. For the same molecule, the outcome in the series with Hs-578T [4] and in the series with Hs-578T [5] was Active. Also, the TIME in series [18] was determined as 0.0136 h. In addition, the inhibition at 1 µg/mL in series [6] is 10%. Moreover, the Ratio is 1.6 in the series with Liver microsome [7], 3 in the series on Liver microsome [8], 1.6 with Liver microsome [13] and 3 in the series with Liver microsome [17]. Moreover, the fold change (FC) in the series with Liver microsome [9] turned out to be 5. Further, in series [11], the inhibition entry is “Active”.

For `C=C(C)[C@@H]1CC[C@]2(COC(=O)CC[n+]3ccc(N(C)C)cc3)CC[C@]3(C)[C@H](CC[C@@H]4[C@@]5(C)CC[C@H](OC(=O)CC[n+]6ccc(N(C)C)cc6)C(C)(C)[C@@H]5CC[C@]43C)[C@@H]12.[Cl-].[Cl-]`, the Activity was 29.1 nmol/min in the series with Liver microsome [1]; 26.2 mV with Liver microsome [19]; 25.7 nmol/min with Liver microsome [10]; “Toxic” in the series with BJ; 111 nmol/min in the series with Liver microsome [15]; 29.4 nmol/min in the series with Liver microsome [16]. Also, the inhibition entry (with Hs-578T [3]; in [11]) was “Active” each time. Further, the outcome in the series on Hs-578T [4] and in the series with Hs-578T [5] was Active. Besides, the Ratio was 1.7 in the series on Liver microsome [7], 4.3 in the series with Liver microsome [8], 1.8 in the series with Liver microsome [13] and 4.1 in the series on Liver microsome [17].

Take `C=C(C)[C@@H]1CC[C@]2(COC(=O)C[n+]3ccc(N(C)C)cc3)CC[C@]3(C)[C@H](CC[C@@H]4[C@@]5(C)CC[C@H](OC(=O)C[n+]6ccc(N(C)C)cc6)C(C)(C)[C@@H]5CC[C@]43C)[C@@H]12.[Cl-].[Cl-]`: the Activity in the series with Liver microsome [1] was 34.8 nmol/min; in the series with Liver microsome [20], 29 mV; with Liver microsome [10], 34.5 nmol/min; with BJ, “Non-toxic”; in the series with Liver microsome [15], 130 nmol/min; with Liver microsome [16] it was 24.5 nmol/min. Moreover, the inhibition result (with Liver microsome [2]; with MCF7; in the series on MDA-MB-231; in [11]; in the series on Hs-578T [12]) was “Active” in each case. In the series with Hs-578T [5], the outcome was Active. Further, in series [6], the inhibition at 1 µg/mL worked out at 10%. Also, the Ratio in the series with Liver microsome [7] turned out to be 2.4; in the series with Liver microsome [8] it was 4.1; with Liver microsome [13] it was 2.3; in the series with Liver microsome [17] it was 4.1. Further, the fold change (FC) in the series on Liver microsome [9] turned out to be 5.
